Measured values taken from ChEMBL document CHEMBL1759861, “Synthesis of 9-substituted derivatives of berberine as anti-HIV agents” (Eur J Med Chem, 2011).
pEC50: −log10 of the molar value.

What was measured:
[1] = system: Human immunodeficiency virus 1; assay: Antiviral activity against 0.05 MOI Human immunodeficiency virus 1 NL4.3 infected in human CEM cells expressing green fluorescent protein assessed as p24 antigen production at 1.05 uM measured 7 days post infection by ELISA; format: functional; details: Human immunodeficiency virus 1, NL4.3, CCRF-CEM, 168 h
Method in brief: (§1)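 CD4+ T-cell line CEM-GFP infected with HIV-1 NL4.3 at MOI 0.05, monitored by GFP under the microscope. Each sample tested at a single concentration, its highest noncytotoxic concentration, for up to 7 days post infection. Day-7 culture supernatant assayed for virus by p24 antigen capture ELISA; % inhibition of replication reported. AZT positive control.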

[2] = system: Human immunodeficiency virus 1; assay: Antiviral activity against 0.05 MOI Human immunodeficiency virus 1 NL4.3 infected in human CEM cells expressing green fluorescent protein assessed as p24 antigen production at 9.77 uM measured 7 days post infection by ELISA; format: functional; details: Human immunodeficiency virus 1, NL4.3, CCRF-CEM, 168 h; method in brief: as §1
[3] = system: Human immunodeficiency virus 1; assay: Antiviral activity against 0.05 MOI Human immunodeficiency virus 1 NL4.3 infected in human CEM cells expressing green fluorescent protein assessed as p24 antigen production measured 7 days post infection by ELISA; format: functional, organism-based; details: Human immunodeficiency virus 1, NL4.3, CCRF-CEM, 168 h
Method in brief: (§2)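 CEM-GFP cells infected with HIV-1 NL4.3 (MOI 0.05) and cultured with samples over a concentration range up to 7 days post infection. p24 antigen capture ELISA on day-7 supernatant. EC50 is the concentration giving 50% inhibition of infected cells. Therapeutic index is CC50 in uninfected cells (MTT, 48 h) divided by EC50.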

[4] = system: Human immunodeficiency virus 1; assay: Antiviral activity against 0.05 MOI Human immunodeficiency virus 1 NL4.3 infected in human CEM cells expressing green fluorescent protein assessed as p24 antigen production at 5 uM measured 7 days post infection by ELISA; format: functional; details: Human immunodeficiency virus 1, NL4.3, CCRF-CEM, 168 h; method in brief: as §1
[5] = system: Human immunodeficiency virus 1; assay: Antiviral activity against 0.05 MOI Human immunodeficiency virus 1 NL4.3 infected in human CEM cells expressing green fluorescent protein assessed as p24 antigen production at 5.31 uM measured 7 days post infection by ELISA; format: functional; details: Human immunodeficiency virus 1, NL4.3, CCRF-CEM, 168 h; method in brief: as §1
[6] = Cytotoxicity against human CEM cells expressing green fluorescent protein after 48 hrs by MTT assay; format: cell-based, CCRF-CEM
Method in brief: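 Uninfected CEM-GFP cells seeded at 2×10^4 cells/well with samples at several concentrations, untreated and vehicle-treated controls, 48 h. MTT reagent (5 mg/ml stock) added, formazan solubilised, absorbance read at 540 nm. CC50 is the concentration giving 50% cytotoxicity.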

[7] = Therapeutic index, ratio of CC50 for human CEM cells expressing green fluorescent protein to EC50 for Human immunodeficiency virus 1 NL4.3; format: cell-based, CCRF-CEM; details: read-out: TI; method in brief: as §2
[8] = system: Human immunodeficiency virus 1; assay: Antiviral activity against 0.05 MOI Human immunodeficiency virus 1 NL4.3 infected in human CEM cells expressing green fluorescent protein assessed as p24 antigen production at 4.32 uM measured 7 days post infection by ELISA; format: functional; details: Human immunodeficiency virus 1, NL4.3, CCRF-CEM, 168 h; method in brief: as §1
[9] = target: Human immunodeficiency virus type 1 reverse transcriptase (Human immunodeficiency virus 1) (UniProt Q72547); assay: Inhibition of Human immunodeficiency virus 1 NL4.3 reverse transcriptase activity at 20 ug/ml
[10] = system: Human immunodeficiency virus 1; assay: Antiviral activity against 0.05 MOI Human immunodeficiency virus 1 NL4.3 infected in human CEM cells expressing green fluorescent protein assessed as p24 antigen production at 5.30 uM measured 7 days post infection by ELISA; format: functional; details: Human immunodeficiency virus 1, NL4.3, CCRF-CEM, 168 h; method in brief: as §1
[11] = system: Human immunodeficiency virus 1; assay: Antiviral activity against 0.05 MOI Human immunodeficiency virus 1 NL4.3 infected in human CEM cells expressing green fluorescent protein assessed as p24 antigen production at 1.03 uM measured 7 days post infection by ELISA; format: functional; details: Human immunodeficiency virus 1, NL4.3, CCRF-CEM, 168 h; method in brief: as §1
[12] = system: Human immunodeficiency virus 1; assay: Antiviral activity against 0.05 MOI Human immunodeficiency virus 1 NL4.3 infected in human CEM cells expressing green fluorescent protein assessed as p24 antigen production at 4.62 uM measured 7 days post infection by ELISA; format: functional; details: Human immunodeficiency virus 1, NL4.3, CCRF-CEM, 168 h; method in brief: as §1
[13] = system: Human immunodeficiency virus 1; assay: Antiviral activity against 0.05 MOI Human immunodeficiency virus 1 NL4.3 infected in human CEM cells expressing green fluorescent protein assessed as p24 antigen production at 2.24 uM measured 7 days post infection by ELISA; format: functional; details: Human immunodeficiency virus 1, NL4.3, CCRF-CEM, 168 h; method in brief: as §1
[14] = system: Human immunodeficiency virus 1; assay: Antiviral activity against 0.05 MOI Human immunodeficiency virus 1 NL4.3 infected in human CEM cells expressing green fluorescent protein assessed as p24 antigen production at 4.88 uM measured 7 days post infection by ELISA; format: functional; details: Human immunodeficiency virus 1, NL4.3, CCRF-CEM, 168 h; method in brief: as §1
[15] = system: Human immunodeficiency virus 1; assay: Antiviral activity against 0.05 MOI Human immunodeficiency virus 1 NL4.3 infected in human CEM cells expressing green fluorescent protein assessed as p24 antigen production at 18.03 uM measured 7 days post infection by ELISA; format: functional; details: Human immunodeficiency virus 1, NL4.3, CCRF-CEM, 168 h; method in brief: as §1
[16] = system: Human immunodeficiency virus 1; assay: Antiviral activity against 0.05 MOI Human immunodeficiency virus 1 NL4.3 infected in human CEM cells expressing green fluorescent protein assessed as p24 antigen production at 1.95 uM measured 7 days post infection by ELISA; format: functional; details: Human immunodeficiency virus 1, NL4.3, CCRF-CEM, 168 h; method in brief: as §1
[17] = system: Human immunodeficiency virus 1; assay: Antiviral activity against 0.05 MOI Human immunodeficiency virus 1 NL4.3 infected in human CEM cells expressing green fluorescent protein assessed as p24 antigen production at 2.10 uM measured 7 days post infection by ELISA; format: functional; details: Human immunodeficiency virus 1, NL4.3, CCRF-CEM, 168 h; method in brief: as §1
[18] = target: Human immunodeficiency virus type 1 reverse transcriptase (Human immunodeficiency virus 1) (UniProt Q72547); assay: Inhibition of Human immunodeficiency virus 1 NL4.3 reverse transcriptase activity at 200 ug/ml
Method in brief: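 HIV-1 RT inhibition measured with a colorimetric reverse transcriptase assay kit, following the manufacturer's protocol; nevirapine served as the positive control.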

[19] = system: Human immunodeficiency virus 1; assay: Antiviral activity against 0.05 MOI Human immunodeficiency virus 1 NL4.3 infected in human CEM cells expressing green fluorescent protein assessed as p24 antigen production at 15.52 uM measured 7 days post infection by ELISA; format: functional; details: Human immunodeficiency virus 1, NL4.3, CCRF-CEM, 168 h; method in brief: as §1
[20] = system: Human immunodeficiency virus 1; assay: Antiviral activity against 0.05 MOI Human immunodeficiency virus 1 NL4.3 infected in human CEM cells expressing green fluorescent protein assessed as p24 antigen production at 0.02 uM measured 7 days post infection by ELISA; format: functional; details: Human immunodeficiency virus 1, NL4.3, CCRF-CEM, 168 h; method in brief: as §1
[21] = system: Human immunodeficiency virus 1; assay: Antiviral activity against 0.05 MOI Human immunodeficiency virus 1 NL4.3 infected in human CEM cells expressing green fluorescent protein assessed as p24 antigen production at 21.65 uM measured 7 days post infection by ELISA; format: functional; details: Human immunodeficiency virus 1, NL4.3, CCRF-CEM, 168 h; method in brief: as §1
[22] = system: Human immunodeficiency virus 1; assay: Antiviral activity against 0.05 MOI Human immunodeficiency virus 1 NL4.3 infected in human CEM cells expressing green fluorescent protein assessed as p24 antigen production at 0.29 uM measured 7 days post infection by ELISA; format: functional; details: Human immunodeficiency virus 1, NL4.3, CCRF-CEM, 168 h; method in brief: as §1
[23] = system: Human immunodeficiency virus 1; assay: Antiviral activity against 0.05 MOI Human immunodeficiency virus 1 NL4.3 infected in human CEM cells expressing green fluorescent protein assessed as p24 antigen production at 4.69 uM measured 7 days post infection by ELISA; format: functional; details: Human immunodeficiency virus 1, NL4.3, CCRF-CEM, 168 h; method in brief: as §1

In the case of `COc1ccc2cc3[n+](cc2c1OC(=O)c1cccc2ccccc12)CCc1cc2c(cc1-3)OCO2`, the inhibition at 1.05 µM [1] was 0%.

For `COc1ccc2cc3[n+](cc2c1OC(=O)c1ccc(C(F)(F)F)cc1F)CCc1cc2c(cc1-3)OCO2`, the inhibition at 9.77 µM [2] was 23.4%.

`Cc1cn([C@H]2C[C@H](N=[N+]=[N-])[C@@H](CO)O2)c(=O)[nH]c1=O` [ZIDOVUDINE] showed a pEC50 [3] of 5.98 and an inhibition at 5 µM [4] of 89.8%.

In the case of `COc1ccc2cc3[n+](cc2c1OC(=O)c1ccc2c(c1)OCO2)CCc1cc2c(cc1-3)OCO2`, the inhibition at 5.31 µM [5] was 45.6%.

`COc1ccc2cc3[n+](cc2c1OC(=O)c1ccc(F)cc1F)CCc1cc2c(cc1-3)OCO2` gave a CC50 at 48 h [6] of 57.1 µM, a pEC50 [3] of 6.02 and a selectivity ratio [7] of 60.1. For the same compound, the inhibition at 4.32 µM [8] was 71.7% and the inhibition [9] was 99%.

In the case of `COc1ccc2cc3[n+](cc2c1OC(=O)c1ccc(SC)cc1)CCc1cc2c(cc1-3)OCO2`, the inhibition at 5.3 µM [10] was 0%.

`COc1ccc2cc3[n+](cc2c1OC(=O)C12CC4CC(CC(C4)C1)C2)CCc1cc2c(cc1-3)OCO2` showed an inhibition at 1.03 µM [11] of 64.2%.

For `COc1ccc2cc3[n+](cc2c1OC(=O)c1cccs1)CCc1cc2c(cc1-3)OCO2`, the CC50 at 48 h [6] was 91.9 µM, the pEC50 [3] was 5.74 and the selectivity ratio [7] was 50.5. It also gave an inhibition at 4.62 µM [12] of 73.1% and an inhibition [9] of 99%.

Work on `COc1ccc2cc3[n+](cc2c1OC(=O)Cc1cccs1)CCc1cc2c(cc1-3)OCO2` yielded an inhibition at 2.24 µM [13] of 0%.

Compound `COc1ccc2cc3[n+](cc2c1OC(=O)c1ccc(F)cc1C(F)(F)F)CCc1cc2c(cc1-3)OCO2` has an inhibition at 4.88 µM [14] of 0%.

In the case of `COc1ccc2cc3[n+](cc2c1OC(=O)c1ccco1)CCc1cc2c(cc1-3)OCO2`, the inhibition at 18.03 µM [15] was 22.6%.

Work on `COc1ccc2cc3[n+](cc2c1OC(=O)c1c(F)cccc1C(F)(F)F)CCc1cc2c(cc1-3)OCO2` yielded an inhibition at 1.95 µM [16] of 0%.

`COc1ccc2cc3[n+](cc2c1OC(=O)c1ccc2ccccc2c1)CCc1cc2c(cc1-3)OCO2` showed an inhibition at 2.1 µM [17] of 58.8%.

For `COc1cc2c(cc1OC)[C@@H]1Cc3ccc(OC)c(OC)c3CN1CC2`, the inhibition [18] was 25%.

`COc1ccc2cc3[n+](cc2c1O)CCc1cc2c(cc1-3)OCO2` [BERBERRUBINE CHLORIDE] showed a CC50 at 48 h [6] of 169 µM, a pEC50 [3] of 5.55 and a selectivity ratio [7] of 60.4. It also gave an inhibition at 15.52 µM [19] of 77% and an inhibition [9] of 99%.

For `COc1ccc(C(=O)Oc2c(OC)ccc3cc4[n+](cc23)CCc2cc3c(cc2-4)OCO3)cc1`, the inhibition at 0.02 µM [20] was 44.3%.

For `COc1ccc2cc3[n+](cc2c1OC(=O)c1ccc(F)c(F)c1)CCc1cc2c(cc1-3)OCO2`, the inhibition at 21.65 µM [21] was 0%.

For `COc1ccc2cc3[n+](cc2c1OC)CCc1cc2c(cc1-3)OCO2` [BERBERINE CHLORIDE], the CC50 at 48 h [6] was 2.09 µM, the pEC50 [3] was 6.89 and the selectivity ratio [7] was 16.1. The inhibition at 0.29 µM [22] was 66% and the inhibition [9] was 94%.

Work on `COc1ccc2cc3[n+](cc2c1OC(=O)c1ccc(F)c(C(F)(F)F)c1)CCc1cc2c(cc1-3)OCO2` yielded an inhibition at 4.88 µM [14] of 0%.

Work on `COc1ccc2cc3[n+](cc2c1OC(=O)c1ccccc1)CCc1cc2c(cc1-3)OCO2` yielded an inhibition at 4.69 µM [23] of 37.2%.
